Test results taken from ChEMBL document CHEMBL4665841, “Rapid Solid-Phase Construction of Serine Hydrolase Probes Results in Selective Activity-Based Probes for Acyl Protein Thioesterases-1/2” (J Med Chem, 2020).
pIC50: −log10 of the molar value. Activity calls are given as the source filed them. The calls are words filed in the database; no cut-off is given here.

Legend:
[1] = biological target: T1, Acyl-protein thioesterase 1/2 (Mus musculus) (UniProt P97823+Q9WTL7); test: Inhibition of FP-Rh binding to APT-1/2 in mouse brain membrane fraction preincubated for 1 hr followed by FP-Rh addition and measured after 1 hr by SDS-PAGE analysis; format: cell membranes; conditions: time 2.0 hrs
Method in brief: (§1)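 Apparent IC50 by competitive ABPP. Mouse brain cytosolic or membrane fraction (1 mg/mL) preincubated 1 h at RT with six inhibitor concentrations (1:3 serial dilution from top 30 μM or 370 nM; 100x DMSO stock), then FP-rhodamine 1 h. 12% SDS-PAGE, fluorescence at 532/568 nm. Band intensities normalized to uninhibited FP-Rh control (100%); IC50 fitted from dose-response curve.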

[2] = biological target: T1, Acyl-protein thioesterase 1/2 (Mus musculus); test: (§2) Inhibition of FP-Rh binding to APT-1/2 in mouse brain cytosolic fraction preincubated for 1 hr followed by FP-Rh addition and measured after 1 hr by SDS-PAGE analysis; format: tissue-based; conditions: time 2.0 hrs; method in brief: as §1
Mus musculus = organism: Mus musculus; test: Selectivity ratio of apparent IC50 for inhibition of FP-Rh binding to ABHD6 in mouse brain cytosolic fraction to apparent IC50 for inhibition of FP-Rh binding to APT-1/2 in mouse brain membrane fraction; format: cell membranes
Method in brief: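 Ratio of apparent IC50 values from competitive ABPP in mouse brain fractions (1 mg/mL). Each IC50 came from a 1 h inhibitor preincubation over six 1:3-diluted concentrations, then 1 h FP-rhodamine. 12% SDS-PAGE and in-gel fluorescence; band intensity normalized to uninhibited control, then fitted to a dose-response curve.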

[3] = biological target: T2, Monoacylglycerol lipase ABHD6 (Mus musculus, UniProt Q8R2Y0); test: Inhibition of FP-Rh binding to ABHD6 in mouse brain cytosolic fraction preincubated for 1 hr followed by FP-Rh addition and measured after 1 hr by SDS-PAGE analysis; format: tissue-based; method in brief: as §1
T2 sequence (Q8R2Y0 whole entry): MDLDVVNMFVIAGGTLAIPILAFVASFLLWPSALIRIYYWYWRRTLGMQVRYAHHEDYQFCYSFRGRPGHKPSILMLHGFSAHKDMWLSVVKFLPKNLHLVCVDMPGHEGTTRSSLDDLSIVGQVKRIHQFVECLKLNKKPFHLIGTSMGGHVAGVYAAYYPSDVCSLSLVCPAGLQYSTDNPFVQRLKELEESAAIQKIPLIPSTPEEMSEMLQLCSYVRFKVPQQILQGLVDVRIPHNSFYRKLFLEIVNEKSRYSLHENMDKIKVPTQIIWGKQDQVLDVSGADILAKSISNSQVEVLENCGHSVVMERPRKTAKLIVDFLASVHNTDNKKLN

[4] = biological target: Acyl-protein thioesterase 1/2 (Mus musculus, UniProt P97823+Q9WTL7); test: as §2; format: tissue-based; method in brief: as §1
[5] = biological target: T1, Acyl-protein thioesterase 1/2 (Mus musculus); test: Inhibition of APT-1/2 in mouse brain membrane fraction at 0.1 to 1 uM preincubated for 1 hr followed by TAMRA-alkyne addition and measured after 1 hr by SDS-PAGE analysis based click chemistry labelling method; format: cell membranes; conditions: dose microM 0.1-1, time 2.0 hrs
Method in brief: (§3)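 Mouse brain cytosolic or membrane fraction (1 mg/mL; membrane pellet from 100,000 g spin, in 20 mM HEPES, 2 mM DTT, pH 7.2) incubated 1 h with probe added from 100x DMSO stock. CuAAC click with TAMRA-alkyne, THPTA, sodium ascorbate and CuSO4 for 1 h at room temperature; boiled in sample buffer, 12% SDS-PAGE, in-gel fluorescence.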

[6] = biological target: T1, Acyl-protein thioesterase 1/2 (Mus musculus); test: Inhibition of APT-1/2 in mouse brain cytosolic fraction at 1 uM preincubated for 1 hr followed by TAMRA-Lys(biotin)-NH-propyne addition and measured after 1 hr click chemistry labelling based Western blot analysis; format: tissue-based; conditions: time 2.0 hrs
Method in brief: (§4)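 Cytosolic or membrane mouse brain fraction (1 mg/mL) treated 1 h with 1 μM probe (100x DMSO stock) or DMSO. Click with TAMRA-Lys(biotin)-NHpropyne tag, THPTA, CuSO4, ascorbate, 1 h RT. Two cold-acetone precipitations, redissolved in PBS/2% SDS, diluted to 0.4% SDS, streptavidin pull-down 1 h at 25 °C. Gel fluorescence scanned, then blotted with anti-APT-1 or anti-APT-2 (0.5 μg/mL) overnight, HRP anti-rabbit, chemiluminescence.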

[7] = biological target: Acyl-protein thioesterase 1/2 (Homo sapiens) (UniProt O75608+O95372); test: Inhibition of FP-Rh binding to APT-1/2 in human A-431 cells at 1 uM preincubated for 2 hrs followed by compound washout and subsequent FP-Rh addition and measured after 1 hr by SDS-PAGE analysis
[8] = biological target: T1, Acyl-protein thioesterase 1/2 (Mus musculus); test: Inhibition of APT-1/2 in mouse brain membrane fraction at 1 uM preincubated for 1 hr followed by TAMRA-Lys(biotin)-NH-propyne addition and measured after 1 hr click chemistry labelling based Western blot analysis; format: cell membranes; conditions: time 2.0 hrs; method in brief: as §4
[9] = biological target: T1, Acyl-protein thioesterase 1/2 (Mus musculus); test: Inhibition of APT-1/2 in mouse brain cytosolic fraction at 0.1 to 1 uM preincubated for 1 hr followed by TAMRA-alkyne addition and measured after 1 hr by SDS-PAGE analysis based click chemistry labelling method; format: tissue-based; conditions: dose microM 0.1-1, time 2.0 hrs; method in brief: as §3

T1 sequence (P97823 whole entry, looked up): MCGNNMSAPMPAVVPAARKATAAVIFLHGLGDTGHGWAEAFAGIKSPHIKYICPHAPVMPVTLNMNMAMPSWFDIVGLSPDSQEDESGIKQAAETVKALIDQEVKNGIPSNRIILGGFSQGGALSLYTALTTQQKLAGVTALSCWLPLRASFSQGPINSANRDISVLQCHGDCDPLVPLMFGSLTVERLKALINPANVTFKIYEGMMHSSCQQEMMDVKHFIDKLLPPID
T1 sequence (Q9WTL7 whole entry, looked up): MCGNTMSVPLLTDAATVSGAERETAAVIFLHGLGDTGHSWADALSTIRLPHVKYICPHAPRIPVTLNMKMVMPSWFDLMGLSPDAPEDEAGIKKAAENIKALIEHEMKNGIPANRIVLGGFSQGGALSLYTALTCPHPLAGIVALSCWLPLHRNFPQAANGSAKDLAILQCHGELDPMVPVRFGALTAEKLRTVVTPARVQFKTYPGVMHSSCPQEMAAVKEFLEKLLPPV
Sequence of Acyl-protein thioesterase 1/2 (Homo sapiens) (O75608 whole entry, looked up): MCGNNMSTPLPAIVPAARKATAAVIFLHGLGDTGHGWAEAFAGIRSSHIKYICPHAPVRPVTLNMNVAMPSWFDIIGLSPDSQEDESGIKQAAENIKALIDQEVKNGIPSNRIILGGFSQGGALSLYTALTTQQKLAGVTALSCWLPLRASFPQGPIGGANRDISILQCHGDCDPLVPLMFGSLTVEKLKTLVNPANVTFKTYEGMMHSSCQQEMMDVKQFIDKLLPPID
Sequence of Acyl-protein thioesterase 1/2 (Homo sapiens) (O95372 whole entry, looked up): as the sequence (Q9WTL7 whole entry, looked up) above, with N154A, T193S counted along it

| inhibition [1] | inhibition [2] | Ratio IC50 (Mus musculus) | pIC50 [3] | IC50(app) [4] | inhibition [5] | inhibition [6] | inhibition [7] | inhibition [8] | inhibition [9] | Compound |
| --- | --- | --- | --- | --- | --- | --- | --- | --- | --- | --- |
| Active | Active | – | – | – | – | – | – | – | – | [N-]=[N+]=NCCCC[C@H](NC(=O)CCCCCNC(=O)CN(Cc1ccccc1)C(=O)C1CCN(C(=O)ON2C(=O)CCC2=O)CC1)C(N)=O |
| Active | – | > 65 | < 4.52 | 0.46 µM | – | – | – | – | – | [N-]=[N+]=NCCCC[C@H](NC(=O)CCCCCNC(=O)[C@H](Cc1ccccc1)NC(=O)C1CCN(C(=O)n2ccnn2)CC1)C(N)=O |
| Active | – | > 2500 | < 4.52 | 0.0118 µM | Active | Active | Active | Active | Active | [N-]=[N+]=NCCCC[C@H](NC(=O)CCCCCNC(=O)CN(Cc1ccccc1)C(=O)C1CCN(C(=O)n2ccnn2)CC1)C(N)=O |
| Active | Active | – | – | – | – | – | – | – | – | [N-]=[N+]=NCCCC[C@H](NC(=O)CCCCCNC(=O)c1ccc(CN2CCN(C(=O)ON3C(=O)CCC3=O)CC2)cc1)C(N)=O |
| Active | – | 250 | 5.13 | 0.0279 µM | Active | Active | Active | Active | Active | [N-]=[N+]=NCCCC[C@H](NC(=O)CCCCCNC(=O)c1ccc(CN2CCN(C(=O)n3ccnn3)CC2)cc1)C(N)=O |
